# eIF4H FP inh = inhibitors of RNA binding by human eIF4H | Q15056 | eIF4H fluorescence polarization binding assay | inhibition, % at 35 µM | 290,000 tested, 0.94% active | AID 2012;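 note: calls also rest on retests at 20 µM and on dose response follow-up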
# NS3 helicase inh = blocks Hepatitis C virus NS3 helicase unwinding; inhibition, % at 10.9 µM; AID 1800; NS3 helicase DNA unwinding, Cy5 molecular beacon fluorescence; 290,000 tested, 0.56% active;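 active = inhibition above the mean of all tested compounds plus 3 SD, set per campaign, cut at about 35% in these data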;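 note: 0% = DMSO wells and 100% = thioflavine S control wells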
#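 assay system = NS3 helicase fragment of HCV | buffer or medium = MOPS pH 6.5, MgCl2, DTT, Tween20, BSA | timing = 60 min unwinding reaction at 25 °C after ATP addition | signal = Cy5 beacon fluorescence read at start and 1 h | read-out basis = % inhibition of unwinding | control set = low DMSO, high thioflavine S at 110 µM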
# ZTA DNA inh = ZTA (EBV) inhibition in EBNA-1 counter-screen; P03206; 320,000 tested, 0.15% active; inhibition, % at 11 µM; ZTA-DNA binding, fluorescence polarization; in the data active = inhibition above about 33%
# EBNA-1 inhibitor = blocks EBNA-1 binding to DNA; EBNA-1 DNA binding, fluorescence polarization; inhibition, % at 14.8 µM; 300,000 tested, 0.34% active; AID 1950; in the data active = inhibition above about 28%
# MLLE-PAM2 inh = blocks PAM2 peptide binding to the PABP1 MLLE domain. 360,000 tested, 0.36% active. P11940. GST-MLLE / FITC-PAM2 fluorescence polarization. inhibition, % at 20 µM; in the data active = inhibition above about 35%, passing the limit was not always enough;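 note: plate controls were DMSO wells with GST-MLLE for no effect and wells lacking GST-MLLE protein for full effect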
# PABP polyA inh = PABP-poly(A) binding inhibition | P11940 | PABP-poly(A) RNA binding, fluorescence polarization | inhibition, % at 35 µM | 290,000 tested, 1% active;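 note: calls also rest on retests at 20 µM and on dose response follow-up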
# An asterisk follows results filed as active; ? = inconclusive; . = not tested or not shown; + = active, no number. Only some compounds are listed: those with a hit (about 2.1% of all), similar ones and a draw of the others. Unless noted, the rule behind the calls is not given here.
SMILES,eIF4H FP inh,NS3 helicase inh,ZTA DNA inh,EBNA-1 inhibitor,MLLE-PAM2 inh,PABP polyA inh
CCCNC(=O)OC[C@H]1O[C@H](CCO/N=C(\C)CCN2CCc3nc(-c4ccccc4)c(-c4ccccc4)cc3C2)C=C[C@@H]1Oc1ccc(OC)cc1,68*,-30,6,2,.,8
O=c1[nH]c2cc3c(cc2cc1CN(CCc1ccccc1)Cc1nnnn1C1CCCC1)OCCO3,97*,4,.,.,.,62*
CCc1cc(C(c2ccccn2)N2CCN(C)CC2)c(NC(=O)c2ccccc2)s1 (stereo not given),-1,-35,5,-4,-2,-20
O=C(N/N=C/c1ccccn1)c1ccc(NC(=O)c2cccc([N+](=O)[O-])c2)cc1,75*,-25,10,1,1,+
Cn1c(=O)c2cc3c(nc2n(C)c1=O)CC(c1ccccc1)CC3=O (stereo not given),1,-5,2,1,14,12
C#CCOCCOCCOCCNc1nc(N2CCN(C(=O)CCCCCCCCCCNC(=O)[C@H](CCCCN)n3cc(C[C@@H](C)CC)nn3)CC2)nc(N2CCN(C(=O)CCCCCCCCCCNC(=O)[C@H](CCCCN)n3cc(C[C@@H](C)CC)nn3)CC2)n1,.,.,91*,7,-9,.
COc1ccccc1NC(=O)CCSc1nc(C)cs1,-7,3,-7,-9,8,-2
COc1ccc(NC(=O)CSc2nnc(N)s2)c([N+](=O)[O-])c1,-9,5,-8,-1,12,0
Cc1ccc(NC(=O)C2CC2c2ccccc2)c([N+](=O)[O-])c1 (stereo not given),-12,-4,-7,-1,-18,5
CC1Cc2cc(-c3csc(N)n3)ccc2O1 (stereo not given),-5,0,8,1,14,2
O=C(O)CCCN1C(=O)/C(=C\c2ccc(-c3nc4ccccc4s3)o2)SC1=S,96*,12,-9,-6,-99,85*
C#CCOCCOCCOCCNc1nc(N2CCN(C(=O)CCCCCCCCCCNC(=O)Cn3cc(C[C@@H](C)O)nn3)CC2)nc(N2CCN(C(=O)CCCCCCCCCCNC(=O)[C@H](CCCCN)n3cc(C[C@@H](C)CC)nn3)CC2)n1,.,.,7,-4,-14,.
COC(=O)c1ccc(=O)c2nc3/c(=C/O)c(O)cc(=O)c3[nH]c12,85*,18,5,103*,6,100*
O=C(Nc1cccnc1)c1ccc2nc(-c3ccccc3)c(-c3ccccc3)nc2c1,2,-10,-3,-1,-1,6
CC(NC(=O)c1ccc(Br)cc1)C(=O)NC1=NCCS1 (stereo not given),5,5,-9,5,30,-9
O=C(CSc1nnc(C2COc3ccccc3O2)o1)N1CCCC1 (stereo not given),6,4,-15,-3,39*,6
COc1ccc(CNc2nc(S(=O)(=O)c3ccccc3)c(Cl)s2)cc1OC,54*,-27,3,0,-15,24*
CCOc1cc(N2CCOCC2)c(OCC)cc1NS(=O)(=O)c1ccc(Cl)s1,97*,4,-1,-4,16,26
O=S(=O)([N-]c1nc2ccccc2nc1-[n+]1ccc(CCCc2ccccc2)cc1)c1cccs1,116*,2,-3,-7,29,56*
COc1ccc(C(=O)/C=C/c2ccc(N3CCCCC3)c([N+](=O)[O-])c2)cc1,+,-21,-22,3,2,81*
CCOC(=O)C1CCCN(C(=O)c2ccccc2SCCOC)C1 (stereo not given),8,0,-15,-6,40*,7
COc1ccc(NC2CCCN(C(=O)CCc3ccccc3F)C2)cc1 (stereo not given),1,-2,0,6,9,0
Cc1ccc(S(=O)(=O)Nc2cc(Cl)c(O)c3ncccc23)cc1,18,7,7,-6,41*,-4
C/C(=N\NC(=O)C1CC1(c1ccccc1)c1ccccc1)c1cccc([N+](=O)[O-])c1 (stereo not given),-4,1,3,-5,-4,-5
COc1ccc(-c2ccc(SCC(=O)c3cccs3)nn2)cc1OC,-9,-2,13,7,22,-2
OCC(O)CNC(=S)NC1CCCCC1 (stereo not given),4,-8,12,1,42*,-4
O=C(Nc1ccc2c(c1)OCO2)c1cc2ncc(Br)cn2n1,54*,12,.,.,-8,10*
O=C(CCNS(=O)(=O)c1cccc2nonc12)NC1CCCCCC1,-1,-4,4,-9,-1,?
CCN=c1scc(C)n1/N=C/c1ccc(O)c(O)c1O,82*,24,-18,-12,20,27*
O=C(C[n+]1cc(Br)cc2ccccc21)c1ccc(Br)cc1,81,-5,-5,3,-33,23*

# High-throughput results: PubChem BioAssay, several laboratories
